Experiment [1] has as its target Thromboxane A2 receptor (Oryctolagus cuniculus). Kind of experiment: Ability to inhibit U-46,619-induced contraction of isolated strips of rabbit thoracic aorta, which is the measure of thromboxane receptor antagonism. As to conditions: read-out: pA2 (converted).
The species entered for experiment [2] is Cavia porcellus. Put plainly: Ability to antagonise the actions of crude SRSA on guinea pig ileum was determined. In kind it is functional. Particulars: read-out: pA2 (converted).
The species named for experiment [3] is Oryctolagus cuniculus. Kind of experiment: Compound was tested for the antagonist serotonin- and norepinephrine-induced contractions of rabbit aorta. In kind it is functional. In a few lines: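 Rabbit aortic strips contracted with serotonin or norepinephrine and tested in the presence of the antagonist at concentrations up to 2×10^-5 M.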
Experiment [4] is filed under the species Oryctolagus cuniculus. Kind of experiment: Ability to inhibit the contractile effect of PGE-2 on rabbit aorta was determined. In kind it is functional. As to conditions: read-out: pA2 (converted).
The species entered for experiment [5] is Cavia porcellus. Put plainly: Ability to inhibit relaxant effect of PGE-2 on guinea pig trachea was determined. In kind it is functional. As to conditions: read-out: pA2 (converted).
The species named for experiment [6] is Cavia porcellus. Kind of experiment: Inhibition of the response to PGE-2 in guinea pig ileum was determined. Particulars: read-out: pA2 (converted). It counts as functional.
For experiment [7], the species on record is Rattus norvegicus. Kind of experiment: Ability to inhibit the contractile effect of PGD-2 on rat aorta was determined. In kind it is functional. Particulars: read-out: pA2 (converted).
The species named for experiment [8] is Homo sapiens. Kind of experiment: Ability to inhibit aggregate formation in human platelets induced by arachidonic acid. It counts as functional.
Experiment [9] is filed under the species Rattus norvegicus. Kind of experiment: Ability to inhibit norepinephrine -induced contraction of isolated strips of rat aorta, […]. In kind it is functional. Particulars: read-out: pA2 (converted).
The species entered for experiment [10] is Homo sapiens. Put plainly: Ability to inhibit aggregate formation in human platelets induced by collagen. It counts as functional.
Experiment [11] has as its target thromboxane A2 (TxA2) receptor (Cavia porcellus, UniProt A0A286Y4I8). Kind of experiment: Ability to inhibit U-46,619-induced contraction of isolated strips of guinea pig tracheal chain, which is the measure of thromboxane receptor antagonism. It counts as functional. As to conditions: read-out: pA2 (converted).
Another experiment addresses T1, Thromboxane A2 receptor (Rattus norvegicus, UniProt P34978).
T1 sequence (P34978 whole entry): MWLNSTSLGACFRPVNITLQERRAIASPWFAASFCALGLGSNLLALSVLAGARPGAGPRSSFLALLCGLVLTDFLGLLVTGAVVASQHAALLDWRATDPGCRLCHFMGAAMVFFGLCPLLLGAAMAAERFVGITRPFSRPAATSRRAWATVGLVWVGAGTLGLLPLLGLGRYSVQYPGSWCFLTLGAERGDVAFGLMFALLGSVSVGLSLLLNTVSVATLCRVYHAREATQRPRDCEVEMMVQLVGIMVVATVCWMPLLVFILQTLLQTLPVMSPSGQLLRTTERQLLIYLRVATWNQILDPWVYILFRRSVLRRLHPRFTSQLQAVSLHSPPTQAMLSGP
Kind of experiment: Ability to inhibit U-46,619-induced contraction of isolated strips of rat aorta, which is the measure of thromboxane receptor antagonism. It counts as functional. Particulars: read-out: pA2 (converted).

The species named for experiment [12] is Cavia porcellus. Put plainly: Compound was tested for the concentration that inhibited the bronchoconstriction induced by U 46619 for a period exceeding 2 h. It counts as functional.
For experiment [13], the species on record is Cavia porcellus. Put plainly: Ability to inhibit the contractile effect of PGF2-alpha on guinea pig trachea. As to conditions: read-out: pA2 (converted).
The species named for experiment [14] is Cavia porcellus. Kind of experiment: Ability to inhibit the contractile effect of PGE-2 on guinea pig trachea. It counts as functional. As to conditions: read-out: pA2 (converted).
The species named for experiment [15] is Homo sapiens. Put plainly: Compound was tested for the concentration in human platelet -rich plasma that did not modify PGI-2 inhibition of ADP- induced aggregation. In kind it is functional.
For experiment [16], the species on record is Rattus norvegicus. Kind of experiment: Inhibition of the response to […] in rat colon was determined. It counts as functional. As to conditions: read-out: pA2 (converted).
The species named for experiment [17] is Oryctolagus cuniculus. Put plainly: Ability to inhibit the contractile effect of […] on rabbit aorta was determined. It counts as functional. As to conditions: read-out: pA2 (converted).

Here are results for four molecules from ChEMBL document CHEMBL1123937, “(5Z)-7-(2,2-Dimethyl-4-phenyl-1,3-dioxan-cis-5-yl)heptenoi c acid: a specific thromboxane A2 receptor antagonist” (J Med Chem, 1987).

Regarding `O=C(O)CCC/C=C\C[C@@H]1COCO[C@@H]1c1ccccc1`, the Kb in experiment [1] was 501 nM.

Take `CC1(C)OC[C@H](C/C=C\CCCC(=O)O)[C@@H](c2ccccc2)O1`: the Kb in experiment [1] is over 20000 nM.

As for `O=C(O)CCC/C=C\C[C@H]1COCO[C@@H]1c1ccccc1`, in experiment [1], the Kb is over 20000 nM.

Consider `CC1(C)OC[C@@H](C/C=C\CCCC(=O)O)[C@@H](c2ccccc2)O1`, for which the Kb is over 20 µM in the experiment filed under Cavia porcellus [2]; 6.76 µM in the experiment filed under Oryctolagus cuniculus [4]; over 20 µM in the experiment listed under Cavia porcellus [5]; over 20 µM in the experiment listed under Cavia porcellus [6]; 1950 nM in the experiment filed under Rattus norvegicus [7]; over 20 µM in the experiment listed under Rattus norvegicus [9]. The Kb in experiment [11] is 263 nM; at Thromboxane A2 receptor, 145 nM; in the experiment filed under Cavia porcellus [13] it was 11.2 µM; in the experiment filed under Cavia porcellus [14], 10.5 µM; in experiment [1], 501 nM; in the experiment listed under Rattus norvegicus [16] it was over 20 µM. The Kb in the experiment listed under Oryctolagus cuniculus [17] was 1620 nM. The Concentration in the experiment listed under Oryctolagus cuniculus [3] was 20 µM; in the experiment listed under Homo sapiens [15] it was 100 µM. Besides, the KB amounted to 1.42e-05 in the experiment filed under Homo sapiens [8] and 9.12e-06 in the experiment filed under Homo sapiens [10]. The Activity in the experiment listed under Cavia porcellus [12] was determined as 5 mg/kg.
